Test results published in ChEMBL document CHEMBL5370658, “Development of First-in-Class Dual Sirt2/HDAC6 Inhibitors as Molecular Tools for Dual Inhibition of Tubulin Deacetylation” (J Med Chem, 2023).
The source made the active and inactive calls. The rule behind the calls is not given here.

Columns and labels:
[1] = target: Histone deacetylase 9 (Homo sapiens) (UniProt Q9UKV0); test: Inhibition of HDAC9 (unknown origin) using Abz-SRGGK(STFA)FRR-NH2 as substrate at 6 to 20000 nM preincubated for 5 mins followed by substrate addition and measured every 30 secs for 30 mins by continuous fluorescence based assay; conditions: dose 6-20000 nM, time 35.0 min
Sequence of Histone deacetylase 9 (Homo sapiens) (Q9UKV0 whole entry): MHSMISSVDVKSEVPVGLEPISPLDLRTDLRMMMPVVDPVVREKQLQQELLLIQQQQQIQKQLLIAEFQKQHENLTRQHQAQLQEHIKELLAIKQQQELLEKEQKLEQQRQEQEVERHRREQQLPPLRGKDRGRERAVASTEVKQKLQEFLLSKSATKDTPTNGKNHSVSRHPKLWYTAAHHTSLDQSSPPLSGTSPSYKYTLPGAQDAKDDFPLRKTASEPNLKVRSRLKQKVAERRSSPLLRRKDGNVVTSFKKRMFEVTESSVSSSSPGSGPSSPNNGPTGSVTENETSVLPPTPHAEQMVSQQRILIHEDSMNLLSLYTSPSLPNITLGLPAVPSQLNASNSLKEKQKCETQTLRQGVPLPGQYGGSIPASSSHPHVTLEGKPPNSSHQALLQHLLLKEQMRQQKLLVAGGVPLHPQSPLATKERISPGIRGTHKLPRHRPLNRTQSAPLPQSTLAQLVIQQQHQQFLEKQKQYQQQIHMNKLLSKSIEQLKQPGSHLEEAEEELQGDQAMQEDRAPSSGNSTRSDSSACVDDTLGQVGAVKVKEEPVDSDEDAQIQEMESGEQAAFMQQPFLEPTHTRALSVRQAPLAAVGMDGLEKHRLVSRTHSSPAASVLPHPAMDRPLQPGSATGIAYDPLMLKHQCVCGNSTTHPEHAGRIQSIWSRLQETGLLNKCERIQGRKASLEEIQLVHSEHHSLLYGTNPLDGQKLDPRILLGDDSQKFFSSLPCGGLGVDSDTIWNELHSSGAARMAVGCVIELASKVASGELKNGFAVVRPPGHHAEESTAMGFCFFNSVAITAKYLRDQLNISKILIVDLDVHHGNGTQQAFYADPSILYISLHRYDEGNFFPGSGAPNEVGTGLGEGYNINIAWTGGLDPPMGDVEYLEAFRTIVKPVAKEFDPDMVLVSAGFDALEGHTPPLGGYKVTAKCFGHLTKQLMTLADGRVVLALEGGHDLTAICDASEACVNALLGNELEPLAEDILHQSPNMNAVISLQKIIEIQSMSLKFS
Summary of the method: (§1)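 Continuous fluorescence assay in 20 mM HEPES pH 7.4, 140 mM NaCl, 10 mM KCl, 1 mM TCEP, 0.2 mg/mL BSA, 3% DMSO final. Enzyme (HDAC4 5 nM, HDAC5 10 nM, HDAC7 5 nM, HDAC9 20 nM) preincubated with inhibitor at room temperature. HDAC10 (5 nM) instead in 20 mM HEPES pH 7.4, 0.5 mg/mL BSA. Initial slope used as activity.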

MCF7 = test: Cytotoxicity against human MCF7 cells assessed as reduction in cell viability incubated for 72 hrs by MTT assay; format: functional, cell-based
Summary of the method: (§2)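 Cell viability EC50 from at least two independent experiments, each run in triplicate. Results are compared by t-test.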

HGC-27 = test: Cytotoxicity against human HGC-27 cells assessed as reduction in cell viability incubated for 72 hrs by MTS assay; format: functional, cell-based; summary of the method: as §2
[2] = target: Histone deacetylase 1/2/3 (Homo sapiens) (UniProt Q13547+O15379+Q92769); test: Inhibition of HDAC1/2/3 in human MCF7 cells assessed as increase in histone H3 acetylation at 10 to 20 uM incubated for 24 hrs by Western blot analysis; format: cell-based; conditions: dose 10-20 µM
[3] = target: NAD-dependent protein deacylase sirtuin-5, mitochondrial (Homo sapiens) (UniProt Q9NXA8); test: Inhibition of Sirt5 (unknown origin) using Bz-GVLK(Succ)EYGV-NH2 as substrate at 20 to 500 uM preincubated for 5 mins followed by enzyme addition and measured after 5 mins by RP-HPLC analysis; conditions: dose 20-500 µM, time 10.0 min
Sequence of NAD-dependent protein deacylase sirtuin-5, mitochondrial (Homo sapiens) (Q9NXA8 37-310 limits assumed): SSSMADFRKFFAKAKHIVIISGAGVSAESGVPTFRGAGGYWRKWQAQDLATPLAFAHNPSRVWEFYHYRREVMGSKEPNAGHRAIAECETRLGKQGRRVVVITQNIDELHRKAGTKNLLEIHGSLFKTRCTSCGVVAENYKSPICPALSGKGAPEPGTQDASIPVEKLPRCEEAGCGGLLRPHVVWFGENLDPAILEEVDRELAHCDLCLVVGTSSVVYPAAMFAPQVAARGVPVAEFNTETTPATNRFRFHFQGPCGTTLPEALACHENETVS
Summary of the method: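 Discontinuous HPLC assay, 120 µL in 20 mM Tris pH 7.8, 150 mM NaCl, 5 mM MgCl2, 0.2 mg/mL BSA, 5% DMSO. Inhibitor preincubated at 37 °C with NAD+ (1 mM) and substrate (Sirt5 5 µM; Sirt6 20 µM). Started with enzyme (Sirt5 100 nM; Sirt6 500 nM). Quenched with TFA/ACN. Sirt5 read by A220, Sirt6 by A360 (nitrotyrosine). Performed once in duplicates; IC50 by nonlinear regression.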

PC-3M-luc = test: Cytotoxicity against human PC-3M-luc cells assessed as reduction in cell viability incubated for 72 hrs by MTS assay; format: functional, cell-based; summary of the method: as §2
[4] = target: Histone deacetylase 4 (Homo sapiens) (UniProt P56524); test: Inhibition of HDAC4 (unknown origin) using Abz-SRGGK(STFA)FRR-NH2 as substrate at 6 to 20000 nM preincubated for 5 mins followed by substrate addition and measured every 30 secs for 30 mins by continuous fluorescence based assay; conditions: dose 6-20000 nM, time 35.0 min; summary of the method: as §1
Sequence of Histone deacetylase 4 (Homo sapiens) (P56524 whole entry): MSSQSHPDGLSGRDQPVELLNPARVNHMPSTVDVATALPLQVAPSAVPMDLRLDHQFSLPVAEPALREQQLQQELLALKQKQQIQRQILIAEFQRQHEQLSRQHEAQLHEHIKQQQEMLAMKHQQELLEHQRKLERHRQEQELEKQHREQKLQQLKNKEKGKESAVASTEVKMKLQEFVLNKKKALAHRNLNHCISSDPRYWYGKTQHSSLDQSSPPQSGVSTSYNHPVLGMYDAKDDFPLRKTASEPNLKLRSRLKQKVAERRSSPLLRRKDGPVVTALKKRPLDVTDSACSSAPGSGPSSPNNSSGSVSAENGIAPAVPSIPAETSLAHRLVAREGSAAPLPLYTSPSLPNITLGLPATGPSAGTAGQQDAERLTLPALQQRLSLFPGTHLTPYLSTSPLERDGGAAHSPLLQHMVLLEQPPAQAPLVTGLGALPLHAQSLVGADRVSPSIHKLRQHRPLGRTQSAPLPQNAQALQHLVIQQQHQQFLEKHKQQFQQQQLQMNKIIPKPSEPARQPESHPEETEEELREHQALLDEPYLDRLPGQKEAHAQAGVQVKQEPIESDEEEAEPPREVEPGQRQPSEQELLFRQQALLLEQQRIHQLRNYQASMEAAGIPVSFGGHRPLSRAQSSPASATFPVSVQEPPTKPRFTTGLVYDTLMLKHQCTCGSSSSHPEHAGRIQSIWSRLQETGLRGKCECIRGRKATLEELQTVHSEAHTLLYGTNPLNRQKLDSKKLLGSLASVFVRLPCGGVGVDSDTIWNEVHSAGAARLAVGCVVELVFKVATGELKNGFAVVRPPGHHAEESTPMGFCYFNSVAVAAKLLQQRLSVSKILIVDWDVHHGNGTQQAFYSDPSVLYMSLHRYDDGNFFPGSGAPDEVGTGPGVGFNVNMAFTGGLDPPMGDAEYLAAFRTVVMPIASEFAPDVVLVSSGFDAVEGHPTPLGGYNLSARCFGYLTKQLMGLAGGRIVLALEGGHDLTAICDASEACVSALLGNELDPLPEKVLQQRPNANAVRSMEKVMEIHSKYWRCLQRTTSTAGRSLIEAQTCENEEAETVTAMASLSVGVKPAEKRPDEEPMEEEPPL

[5] = target: T1, Protein deacetylase HDAC6 (Homo sapiens) (UniProt Q9UBN7); test: Binding affinity to HDAC6 in human MCF7 cells assessed as target engagement by measuring rescue of PROTAC induced protein degradation at 20 uM preincubated with compound for 30 mins followed by PROTAC 4-((5-(8-(2-((2-(2,6-dioxopiperidin-3-yl)-1,3-dioxoisoindolin-4 yl)oxy)acetamido)octanamido)-2-meth …; format: cell-based; conditions: time 6.5 hrs
T1 sequence (whole entry): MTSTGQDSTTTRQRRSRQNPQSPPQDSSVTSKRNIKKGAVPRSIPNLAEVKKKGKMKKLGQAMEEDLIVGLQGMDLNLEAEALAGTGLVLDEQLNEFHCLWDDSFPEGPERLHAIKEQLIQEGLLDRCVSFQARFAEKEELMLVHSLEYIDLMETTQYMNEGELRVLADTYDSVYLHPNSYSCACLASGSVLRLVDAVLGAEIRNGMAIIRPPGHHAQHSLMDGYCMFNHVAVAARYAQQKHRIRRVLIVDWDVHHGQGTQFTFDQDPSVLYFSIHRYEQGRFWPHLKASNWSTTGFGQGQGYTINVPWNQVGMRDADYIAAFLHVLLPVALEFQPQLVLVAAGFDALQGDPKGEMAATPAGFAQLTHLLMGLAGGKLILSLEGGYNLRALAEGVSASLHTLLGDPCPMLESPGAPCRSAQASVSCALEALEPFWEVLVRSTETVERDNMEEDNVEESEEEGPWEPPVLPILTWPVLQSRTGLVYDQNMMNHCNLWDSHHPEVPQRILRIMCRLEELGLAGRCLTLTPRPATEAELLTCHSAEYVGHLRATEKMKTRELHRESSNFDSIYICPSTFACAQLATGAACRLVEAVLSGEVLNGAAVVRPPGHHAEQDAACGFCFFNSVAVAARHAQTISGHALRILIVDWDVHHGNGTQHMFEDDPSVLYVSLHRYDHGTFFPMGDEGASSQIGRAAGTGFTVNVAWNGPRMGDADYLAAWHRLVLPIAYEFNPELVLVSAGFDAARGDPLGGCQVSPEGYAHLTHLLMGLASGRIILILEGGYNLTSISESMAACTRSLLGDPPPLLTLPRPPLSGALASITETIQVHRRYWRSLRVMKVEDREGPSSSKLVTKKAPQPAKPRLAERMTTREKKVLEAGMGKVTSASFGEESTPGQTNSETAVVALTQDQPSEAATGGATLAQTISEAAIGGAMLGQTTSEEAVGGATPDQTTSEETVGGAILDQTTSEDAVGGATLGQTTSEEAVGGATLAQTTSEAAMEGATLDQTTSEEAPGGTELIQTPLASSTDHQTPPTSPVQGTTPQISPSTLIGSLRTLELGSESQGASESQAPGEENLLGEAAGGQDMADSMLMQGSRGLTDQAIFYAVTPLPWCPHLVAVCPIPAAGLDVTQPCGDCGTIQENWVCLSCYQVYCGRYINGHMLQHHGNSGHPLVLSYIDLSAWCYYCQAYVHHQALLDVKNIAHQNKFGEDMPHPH

inhibition [1]: inactive | inhibition [2]: inactive | inhibition [3]: inactive | inhibition [4]: inactive | Activity [5]: Active
SMILES: CCCCN(Cc1ccc(C(=O)NO)cc1)C(=O)CCCCn1cc(COc2cccc(Cc3cnc(NC(=O)CSc4nc(C)cc(C)n4)s3)c2)nn1
Activity (MCF7): Active | Activity (HGC-27): Active | Activity (PC-3M-luc): Active
